In ChEMBL document CHEMBL1134325, “Diaminoindanes as microsomal triglyceride transfer protein inhibitors” (J Med Chem, 2001):

Key:
Rattus norvegicus [1] = assay: Inhibition of total cholesterol in normolipidemic rats after 6 hr of 50 mg/kg oral dosing; format: functional
Outline: (§1)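 Overnight-fasted normolipidemic rats received a single oral dose in cornstarch vehicle. Blood was drawn at 2, 6 and 24 h post-dose and assayed for triglycerides and total cholesterol, with free access to food after the 6 h sample. Value is mean percent inhibition versus a separate vehicle-treated group, unpaired t test p < 0.05, NS = no significant change, N = 6.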

Canis familiaris [2] = assay: Inhibition of plasma total cholesterol in the normolipidemic dogs after day 4 of oral administration of 10 mg/kg/ day.; format: functional, Canis lupus familiaris
Outline: (§2)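 Normolipidemic dogs dosed once daily for 4 days by oral gavage, compound suspended in cornstarch vehicle. Plasma sampled 24 h after dosing on days 0, 2, 3 and 4, assayed for triglycerides and total cholesterol (mg/dL). Mean percent inhibition versus day-0 level is given for treated dogs; n = 6 per group; significance by one-way ANOVA, p < 0.05.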

Rattus norvegicus [3] = assay: Inhibition of total cholesterol in normolipidemic rats after 2 hr of 50 mg/kg oral dosing; format: functional; outline: as §1
Canis familiaris [4] = assay: Inhibition of plasma total triglycerides in the normolipidemic dogs after day 0 of oral administration of 5 mg/kg/ day.; format: functional, Canis lupus familiaris; outline: as §2
Canis familiaris [5] = assay: Inhibition of plasma total cholesterol in the normolipidemic dogs after day 2 of oral administration of 1 mg/kg/ day.; format: functional, Canis lupus familiaris; outline: as §2
Rattus norvegicus [6] = assay: Inhibition of plasma triglycerides in normolipidemic rats after 2 hr of 50 mg/kg oral dosing; format: functional; outline: as §1
Canis familiaris [7] = assay: Inhibition of plasma total triglycerides in the normolipidemic dogs after day 2 of oral administration of 2.5 mg/kg/ day.; format: functional, Canis lupus familiaris; outline: as §2
Canis familiaris [8] = assay: Inhibition of plasma total cholesterol in the normolipidemic dogs after day 4 of oral administration of 5 mg/kg/ day; format: functional, Canis lupus familiaris; outline: as §2
Canis familiaris [9] = assay: Inhibition of plasma total cholesterol in the normolipidemic dogs after day 2 of oral administration of 2.5 mg/kg/ day.; format: functional, Canis lupus familiaris; outline: as §2
Canis familiaris [10] = assay: Inhibition of plasma total triglycerides in the normolipidemic dogs after day 0 of oral administration of 10 mg/kg/ day.; format: functional, Canis lupus familiaris; outline: as §2
Canis familiaris [11] = assay: Inhibition of plasma total triglycerides in the normolipidemic dogs after day 3 of oral administration of 1 mg/kg/ day.; format: functional, Canis lupus familiaris; outline: as §2
[12] = target: T1, Microsomal triglyceride transfer protein large subunit (Homo sapiens, UniProt P55157); assay: In vitro inhibitory activity against MTP using MTP transfer assay
T1 sequence (P55157 whole entry): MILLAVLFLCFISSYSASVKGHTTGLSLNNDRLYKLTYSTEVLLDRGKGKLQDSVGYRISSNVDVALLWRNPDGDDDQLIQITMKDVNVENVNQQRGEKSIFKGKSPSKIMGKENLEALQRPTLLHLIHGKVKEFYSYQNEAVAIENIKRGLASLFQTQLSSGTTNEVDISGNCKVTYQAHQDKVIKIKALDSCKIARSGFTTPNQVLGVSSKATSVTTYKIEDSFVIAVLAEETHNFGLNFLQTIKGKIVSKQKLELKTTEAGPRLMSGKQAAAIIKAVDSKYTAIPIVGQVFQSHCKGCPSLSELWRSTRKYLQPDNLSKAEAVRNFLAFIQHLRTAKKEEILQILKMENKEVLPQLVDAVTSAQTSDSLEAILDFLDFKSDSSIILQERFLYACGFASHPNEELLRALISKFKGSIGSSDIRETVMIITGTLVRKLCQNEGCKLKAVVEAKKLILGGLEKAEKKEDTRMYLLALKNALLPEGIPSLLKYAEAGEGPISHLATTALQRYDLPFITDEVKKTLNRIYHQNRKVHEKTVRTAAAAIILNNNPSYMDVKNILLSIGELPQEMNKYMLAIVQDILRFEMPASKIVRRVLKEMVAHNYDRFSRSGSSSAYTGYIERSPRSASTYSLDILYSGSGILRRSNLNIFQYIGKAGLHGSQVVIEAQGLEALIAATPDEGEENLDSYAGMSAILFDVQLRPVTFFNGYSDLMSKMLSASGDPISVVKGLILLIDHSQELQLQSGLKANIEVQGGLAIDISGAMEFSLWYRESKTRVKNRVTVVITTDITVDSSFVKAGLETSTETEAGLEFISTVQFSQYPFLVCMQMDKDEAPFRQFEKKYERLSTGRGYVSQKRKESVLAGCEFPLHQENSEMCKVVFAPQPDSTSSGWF

Canis familiaris [13] = assay: Inhibition of plasma total triglycerides in the normolipidemic dogs after day 0 of oral administration of 1 mg/kg/ day.; format: functional, Canis lupus familiaris; outline: as §2
Rattus norvegicus [14] = assay: Inhibition of plasma triglycerides in normolipidemic rats after 24 h of 10 mg/kg oral dosing; format: functional; outline: as §1
Rattus norvegicus [15] = assay: Inhibition of plasma triglycerides in normolipidemic rats after 6 hr of 50 mg/kg oral dosing; format: functional; outline: as §1
Canis familiaris [16] = assay: Inhibition of plasma total triglycerides in the normolipidemic dogs after day 0 of oral administration of 2.5 mg/kg/ day.; format: functional, Canis lupus familiaris; outline: as §2
Canis familiaris [17] = assay: Inhibition of plasma total triglycerides in the normolipidemic dogs after day 2 of oral administration of 5 mg/kg/ day.; format: functional, Canis lupus familiaris; outline: as §2
Canis familiaris [18] = assay: Inhibition of plasma total cholesterol in the normolipidemic dogs after day 3 of oral administration of 2.5 mg/kg/ day.; format: functional, Canis lupus familiaris; outline: as §2
Canis familiaris [19] = assay: Inhibition of plasma total cholesterol in the normolipidemic dogs after day 0 of oral administration of 1 mg/kg/ day.; format: functional, Canis lupus familiaris; outline: as §2
Canis familiaris [20] = assay: Inhibition of plasma total triglycerides in the normolipidemic dogs after day 4 of oral administration of 5 mg/kg/ day; format: functional, Canis lupus familiaris
Canis familiaris [21] = assay: Inhibition of plasma total triglycerides in the normolipidemic dogs after day 2 of oral administration of 10 mg/kg/ day.; format: functional, Canis lupus familiaris; outline: as §2
Canis familiaris [22] = assay: Inhibition of plasma total triglycerides in the normolipidemic dogs after day 3 of oral administration of 2.5 mg/kg/ day.; format: functional, Canis lupus familiaris
Rattus norvegicus [23] = assay: Inhibition of plasma triglycerides in normolipidemic rats after 6 hr of 10 mg/kg oral dosing; no significant change; format: functional, organism-based; design: dose 10 mg/kg; outline: as §1
Canis familiaris [24] = assay: Inhibition of plasma total triglycerides in the normolipidemic dogs after day 3 of oral administration of 5 mg/kg/ day.; format: functional, Canis lupus familiaris
Rattus norvegicus [25] = assay: Inhibition of total cholesterol in normolipidemic rats after 6 hr of 10 mg/kg oral dosing; format: functional; outline: as §1
Canis familiaris [26] = assay: Inhibition of plasma total cholesterol in the normolipidemic dogs after day 0 of oral administration of 2.5 mg/kg/ day.; format: functional, Canis lupus familiaris; outline: as §2
Canis familiaris [27] = assay: Inhibition of plasma total cholesterol in the normolipidemic dogs after day 2 of oral administration of 5 mg/kg/ day.; format: functional, Canis lupus familiaris; outline: as §2
Rattus norvegicus [28] = assay: Inhibition of total cholesterol in normolipidemic rats after 24 hr of 10 mg/kg oral dosing; format: functional; outline: as §1
Rattus norvegicus [29] = assay: Inhibition of total cholesterol in normolipidemic rats after 24 hr of 50 mg/kg oral dosing; format: functional; outline: as §1
Canis familiaris [30] = assay: Inhibition of plasma total triglycerides in the normolipidemic dogs after day 3 of oral administration of 10 mg/kg/ day.; format: functional, Canis lupus familiaris
Canis familiaris [31] = assay: Inhibition of plasma total triglycerides in the normolipidemic dogs after day 2 of oral administration of 1 mg/kg/ day.; format: functional, Canis lupus familiaris; outline: as §2
Rattus norvegicus [32] = assay: Inhibition of plasma triglycerides in normolipidemic rats after 2 hr of 10 mg/kg oral dosing; format: functional; outline: as §1
Rattus norvegicus [33] = assay: Inhibition of plasma triglycerides in normolipidemic rats after 24 hr of 50 mg/kg oral dosing; format: functional; outline: as §1
Canis familiaris [34] = assay: Inhibition of plasma total triglycerides in the normolipidemic dogs after day 4 of oral administration of 10 mg/kg/ day; format: functional, Canis lupus familiaris
Canis familiaris [35] = assay: Inhibition of plasma total cholesterol in the normolipidemic dogs after day 4 of oral administration of 1 mg/kg/ day; format: functional, Canis lupus familiaris; outline: as §2
Canis familiaris [36] = assay: Inhibition of plasma total cholesterol in the normolipidemic dogs after day 0 of oral administration of 10 mg/kg/ day.; format: functional, Canis lupus familiaris; outline: as §2
Canis familiaris [37] = assay: Inhibition of plasma total cholesterol in the normolipidemic dogs after day 2 of oral administration of 10 mg/kg/ day.; format: functional, Canis lupus familiaris; outline: as §2
Canis familiaris [38] = assay: Inhibition of plasma total cholesterol in the normolipidemic dogs after day 0 of oral administration of 5 mg/kg/ day.; format: functional, Canis lupus familiaris; outline: as §2
Rattus norvegicus [39] = assay: Inhibition of total cholesterol in normolipidemic rats after 2 hr of 10 mg/kg oral dosing; format: functional; outline: as §1
Canis familiaris [40] = assay: Inhibition of plasma total cholesterol in the normolipidemic dogs after day 3 of oral administration of 1 mg/kg/ day.; format: functional, Canis lupus familiaris; outline: as §2
Canis familiaris [41] = assay: Inhibition of plasma total cholesterol in the normolipidemic dogs after day 3 of oral administration of 5 mg/kg/ day.; format: functional, Canis lupus familiaris; outline: as §2
Canis familiaris [42] = assay: Inhibition of plasma total triglycerides in the normolipidemic dogs after day 4 of oral administration of 1 mg/kg/ day; format: functional, Canis lupus familiaris
Canis familiaris [43] = assay: Inhibition of plasma total cholesterol in the normolipidemic dogs after day 3 of oral administration of 10 mg/kg/ day.; format: functional, Canis lupus familiaris; outline: as §2
Canis familiaris [44] = assay: Inhibition of plasma total cholesterol in the normolipidemic dogs after day 4 of oral administration of 2.5 mg/kg/ day; format: functional, Canis lupus familiaris; outline: as §2
Canis familiaris [45] = assay: Inhibition of plasma total triglycerides in the normolipidemic dogs after day 4 of oral administration of 2.5 mg/kg/ day; format: functional, Canis lupus familiaris

For COC(=O)N1CCN([C@H]2Cc3ccc(NC(=O)c4cccc(C)c4-c4ccc(C(F)(F)F)cc4)cc3C2)CC1, the Reduction (Rattus norvegicus [1]) was 50%, the Lipid level (Canis familiaris [2]) was <31 mg/dL and the Reduction (Rattus norvegicus [3]) was 35%. The Lipid level (Canis familiaris [4]) was 37 mg/dL, the Lipid level (Canis familiaris [5]) was 91 mg/dL and the Reduction (Rattus norvegicus [6]) was 80%. The Lipid level (Canis familiaris [7]) was 28 mg/dL, the Lipid level (Canis familiaris [8]) was 38 mg/dL and the Lipid level (Canis familiaris [9]) was 67 mg/dL. It also gave a Lipid level (Canis familiaris [10]) of 62 mg/dL, a Lipid level (Canis familiaris [11]) of 26 mg/dL and an IC50 [12] of 40 nM. It also gave a Lipid level (Canis familiaris [13]) of 38 mg/dL, a Reduction (Rattus norvegicus [14]) of 29% and a Reduction (Rattus norvegicus [15]) of 56%. For the same molecule, the Lipid level (Canis familiaris [16]) was 58 mg/dL, the Lipid level (Canis familiaris [17]) was 20 mg/dL and the Lipid level (Canis familiaris [18]) was 53 mg/dL. The Lipid level (Canis familiaris [19]) was 120 mg/dL, the Lipid level (Canis familiaris [20]) was 14 mg/dL and the Lipid level (Canis familiaris [21]) was 24 mg/dL. For the same molecule, the Lipid level (Canis familiaris [22]) was 20 mg/dL, the NS (Rattus norvegicus [23]) was “no significant change” and the Lipid level (Canis familiaris [24]) was 17 mg/dL. The Reduction (Rattus norvegicus [25]) was 29%, the Lipid level (Canis familiaris [26]) was 109 mg/dL and the Lipid level (Canis familiaris [27]) was 79 mg/dL. It also gave a Reduction (Rattus norvegicus [28]) of 15%, a Reduction (Rattus norvegicus [29]) of 18% and a Lipid level (Canis familiaris [30]) of 18 mg/dL. The Lipid level (Canis familiaris [31]) was 28 mg/dL, the Reduction (Rattus norvegicus [32]) was 70% and the Reduction (Rattus norvegicus [33]) was 44%. For the same molecule, the Lipid level (Canis familiaris [34]) was 19 mg/dL, the Lipid level (Canis familiaris [35]) was <73 mg/dL and the Lipid level (Canis familiaris [36]) was 143 mg/dL. For the same molecule, the Lipid level (Canis familiaris [37]) was 79 mg/dL, the Lipid level (Canis familiaris [38]) was 127 mg/dL and the Reduction (Rattus norvegicus [39]) was 40%. The Lipid level (Canis familiaris [40]) was 83 mg/dL, the Lipid level (Canis familiaris [41]) was <53 mg/dL and the Lipid level (Canis familiaris [42]) was 28 mg/dL. The Lipid level (Canis familiaris [43]) was 50 mg/dL, the Lipid level (Canis familiaris [44]) was <42 mg/dL and the Lipid level (Canis familiaris [45]) was 25 mg/dL.
